# Reference: ChEMBL document CHEMBL1649309, “Foreign travel is a major risk factor for colonization with Escherichia coli producing CTX-M-type extended-spectrum beta-lactamases: a prospective study with Swedish volunteers” (Antimicrob Agents Chemother, 2010)
# Calls of active or inactive are those of the source. The rule behind the calls is not given here.
# Test system: Escherichia coli
# Test: Antimicrobial activity against ESBL producing Escherichia coli assessed as susceptible isolates by Etest in presence of beta-lactamase inhibitor Tazobactam
# Format: functional, organism-based
# How it was run: (§1)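 24 ESBL-producing E. coli strains acquired during travel, isolated from post-travel rectal swabs of Swedish travellers. Swabs were enriched in LB broth with cefotaxime 2.5 μg/ml, then plated on MacConkey agar with cefotaxime and ceftazidime discs, overnight at 35°C in room air. ESBL production was confirmed by disc-diffusion synergy test and CTX-M by PCR. Susceptibility was measured by Etest and interpreted per EUCAST guidelines.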
row,Compound,Activity
1,CCN1CCN(C(=O)N[C@@H](C(=O)N[C@@H]2C(=O)N3[C@@H]2SC(C)(C)[C@@H]3C(=O)O)c2ccccc2)C(=O)C1=O,Active

# Test system: Escherichia coli
# Test: Antimicrobial activity against ESBL producing Escherichia coli assessed as resistant isolates by Etest
# Format: functional, organism-based
# How it was run: as §1
row,Compound,Activity
1,C[C@@H]1O[C@@H]1P(=O)(O)O,inactive
2,NC[C@H]1O[C@H](O[C@H]2[C@H](O)[C@@H](O[C@H]3O[C@H](CO)[C@@H](O)[C@H](N)[C@H]3O)[C@H](N)C[C@@H]2N)[C@H](N)C[C@@H]1O,inactive
3,GENTAMICIN,inactive

# Test system: Escherichia coli
# Test: Antimicrobial activity against ESBL producing Escherichia coli assessed as susceptible isolates by Etest
# Format: functional, organism-based
# How it was run: as §1
row,Compound,Activity
1,C[C@@H](O)[C@H]1C(=O)N2C(C(=O)O)=C(S[C@@H]3CN[C@H](C(=O)Nc4cccc(C(=O)O)c4)C3)[C@H](C)[C@H]12,Active
2,CC1(C)S[C@@H]2[C@H](/N=C/N3CCCCCC3)C(=O)N2[C@H]1C(=O)O,Active
3,O=C(O)c1cn(C2CC2)c2cc(N3CCNCC3)c(F)cc2c1=O,Active
4,O=C1CN(/N=C/c2ccc([N+](=O)[O-])o2)C(=O)N1,Active
5,C[C@@H](O)[C@H]1C(=O)N2C(C(=O)O)=C(S[C@@H]3CN[C@H](C(=O)N(C)C)C3)[C@H](C)[C@H]12,Active
6,C[C@@H](O)[C@H]1C(=O)N2C(C(=O)O)=C(SCCNC=N)C[C@H]12,Active
